ChEMBL document CHEMBL4765357, “Development of small-molecule inhibitors of fatty acyl-AMP and fatty acyl-CoA ligases in Mycobacterium tuberculosis” (Eur J Med Chem, 2020)
≈ marks a conversion by molar mass, not a printed value.

Experiments:
[1] = system: Mycobacterium tuberculosis; experiment: Antimycobacterial activity against Mycobacterium tuberculosis H37Rv ATCC 27294 assessed as inhibition of bacterial growth under GAST medium condition after 7 to 14 days by broth microdilution method; format: functional; settings: time 7-14 day
Summary of the method: (§1)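 Mtb H37Rv ATCC 27294 by broth microdilution in GAST or 7H9 base with 5 g/L BSA fraction V, 0.8 g/L NaCl and 0.05% tyloxapol. Carbon source was 20 mM glycerol/10 mM glucose or 0.05 mM sodium palmitate. Compounds came from DMSO stocks with DMSO-only controls. Inoculum was 10⁴-10⁵ cells; growth was read at 7 and 14 days. MIC is the concentration giving >99% growth inhibition; runs were in triplicate.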

[2] = molecular target: T1, Medium/long-chain-fatty-acid--CoA/3-oxocholest-4-en-26-oate--CoA ligase (Mycobacterium tuberculosis, UniProt P9WQ51); experiment: Inhibition of Mycobacterium tuberculosis H37Rv FACL19 Spectra expressed in Escherichia coli BL21(DE3) cells assessed as cleavage of MEsG by spectroscopic analysis; settings: read-out: Ki(app)
T1 sequence (P9WQ51 whole entry): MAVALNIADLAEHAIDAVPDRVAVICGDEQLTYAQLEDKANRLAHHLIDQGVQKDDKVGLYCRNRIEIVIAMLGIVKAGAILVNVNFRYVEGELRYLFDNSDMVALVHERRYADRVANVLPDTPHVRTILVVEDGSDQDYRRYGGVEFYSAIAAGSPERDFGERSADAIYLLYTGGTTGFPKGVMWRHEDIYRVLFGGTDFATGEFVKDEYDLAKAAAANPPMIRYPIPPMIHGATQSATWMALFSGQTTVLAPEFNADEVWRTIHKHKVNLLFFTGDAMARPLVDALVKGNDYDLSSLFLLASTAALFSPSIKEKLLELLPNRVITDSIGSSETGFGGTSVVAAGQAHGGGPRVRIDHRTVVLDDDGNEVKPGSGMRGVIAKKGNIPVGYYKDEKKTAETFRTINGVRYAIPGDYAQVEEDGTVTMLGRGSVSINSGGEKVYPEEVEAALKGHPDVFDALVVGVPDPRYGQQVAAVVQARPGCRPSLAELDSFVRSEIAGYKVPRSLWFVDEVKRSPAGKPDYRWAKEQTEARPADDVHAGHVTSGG
Summary of the method: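 FACL19 (0.167 μM) with 250 μM dodecanoic acid in a coupled MesG assay with pyrophosphatase and nucleoside phosphorylase. Buffer was 50 mM Tris·HCl pH 8.0 with 2.5 mM ATP, 5 mM MgCl₂, 0.5 mM DTT and 150 mM hydroxylamine. Apparent Ki came from a Morrison tight-binding fit.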

[3] = molecular target: T2, Long-chain-fatty-acid--AMP ligase FadD28 (Mycobacterium tuberculosis, UniProt P9WQ59); experiment: Inhibition of Mycobacterium tuberculosis H37Rv FAAL28 Spectra expressed in Escherichia coli BL21(DE3) cells assessed as cleavage of MEsG by spectroscopic analysis; settings: read-out: Ki(app)
T2 sequence (P9WQ59 whole entry): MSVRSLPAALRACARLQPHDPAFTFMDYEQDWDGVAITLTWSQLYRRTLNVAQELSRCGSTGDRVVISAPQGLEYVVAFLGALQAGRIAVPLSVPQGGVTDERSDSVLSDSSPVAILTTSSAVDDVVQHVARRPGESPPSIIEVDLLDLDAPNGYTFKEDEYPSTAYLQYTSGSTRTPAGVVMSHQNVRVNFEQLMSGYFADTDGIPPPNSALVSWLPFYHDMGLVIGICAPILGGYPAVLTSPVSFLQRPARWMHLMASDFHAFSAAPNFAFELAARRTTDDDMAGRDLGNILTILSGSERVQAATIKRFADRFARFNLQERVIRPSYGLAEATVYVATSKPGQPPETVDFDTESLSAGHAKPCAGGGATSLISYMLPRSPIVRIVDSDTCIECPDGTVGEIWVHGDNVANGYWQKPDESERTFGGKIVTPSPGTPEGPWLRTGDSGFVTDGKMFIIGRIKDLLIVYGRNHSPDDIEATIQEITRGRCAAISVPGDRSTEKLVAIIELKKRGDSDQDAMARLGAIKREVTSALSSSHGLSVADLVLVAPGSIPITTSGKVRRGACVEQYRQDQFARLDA
Summary of the method: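 Coupled continuous assay with pyrophosphatase (0.04 U) and nucleoside phosphorylase (0.1 U), using 0.45 μM FAAL28 and 33 μM tetradecanoic acid. Buffer was 50 mM Tris·HCl pH 8.0 with 2.5 mM ATP, 5 mM MgCl₂, 0.5 mM DTT, 150 mM hydroxylamine and 0.2 mM MesG. Apparent Ki came from a Morrison equation fit.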

[4] = system: Mycobacterium tuberculosis; experiment: Antimycobacterial activity against Mycobacterium tuberculosis H37Rv ATCC 27294 assessed as inhibition of bacterial growth under 7H9 medium condition after 7 to 14 days by broth microdilution method; format: functional; settings: time 7-14 day; summary of the method: as §1
[5] = system: Mycobacterium tuberculosis; experiment: Antimycobacterial activity against Mycobacterium tuberculosis H37Rv ATCC 27294 assessed as inhibition of bacterial growth under 7H9 medium condition after 7 to 14 days in presence of palmitate by broth microdilution method; format: functional; settings: time 7-14 day; summary of the method: as §1
[6] = system: Vero; experiment: Cytotoxicity against African green monkey Vero cells assessed as reduction in cell viability after 72 hrs by MTT assay; format: cell-based; settings: Chlorocebus sabaeus
Summary of the method: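 Vero cells were seeded at (2.5–5.0) × 10⁴ per well in MEM with 5% FBS and penicillin/streptomycin. Compounds were added from 20 mM DMSO stocks to a final 100 μM. Controls were 0.5% and 50% DMSO, all in triplicate. After 72 h at 37 °C in 5% CO₂, cells got 1 mg/mL MTT for 3 h. Formazan was dissolved in isopropanol and read at 570/650 nm, with viability expressed relative to DMSO control.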

In the case of `COc1ccccc1OCCCCCCCCCCC(=O)NS(=O)(=O)OC[C@H]1O[C@@H](n2cnc3c(N)ncnc32)[C@H](O)[C@@H]1O`, the MIC [1] is reported as greater than 50 µM, the Ki [2] is reported as greater than 100 µM and the Ki [3] is reported as greater than 100 µM.

`CCCCCCCCC[C@@H]1C[C@@H]1C(=O)NS(=O)(=O)OC[C@H]1O[C@@H](n2cnc3c(N)ncnc32)[C@H](O)[C@@H]1O` showed an MIC [1] of 50 µM (≈ 27 µg/mL), an MIC [4] greater than 100 µM and an MIC [5] greater than 100 µM. For the same molecule, the Ki [2] was greater than 100 µM, the Ki [3] was 69.8 µM and the IC50 [6] was 6.1 µM.

In the case of `Nc1ncnc2c1ncn2[C@@H]1O[C@H](COS(=O)(=O)NC(=O)CCCCCCCCCCOc2cccc(C(F)(F)F)c2)[C@@H](O)[C@H]1O`, the MIC [1] is reported as 25 µM (≈ 16.9 µg/mL), the Ki [2] is reported as 13.5 µM and the Ki [3] is reported as 4.4 µM.

`Nc1ncnc2c1ncn2[C@@H]1O[C@H](COS(=O)(=O)NC(=O)CCCCCCCCCCNc2ccccc2)[C@@H](O)[C@H]1O` was tested, and the MIC [1] was 12.5 µM (≈ 7.57 µg/mL), the Ki [2] was 63.4 µM and the Ki [3] was 7.3 µM.

Molecule `Nc1ncnc2c1ncn2[C@@H]1O[C@H](COS(=O)(=O)NC(=O)CCCCCCCCCCOc2ccc(Cl)cc2)[C@@H](O)[C@H]1O` has an MIC [1] of 6.25 µM (≈ 4.01 µg/mL), a Ki [2] of 13.7 µM and a Ki [3] of 2.2 µM.

Work on `Nc1ncnc2c1ncn2[C@@H]1O[C@H](COS(=O)(=O)NC(=O)CCCCCCCCCCOc2ccc(C(F)(F)F)cc2)[C@@H](O)[C@H]1O` yielded an MIC [1] of 25 µM (≈ 16.9 µg/mL), a Ki [2] of 34.4 µM and a Ki [3] of 15.6 µM.

In the case of `Nc1ncnc2c1ncn2[C@@H]1O[C@H](COS(=O)(=O)NC(=O)CCCCCCCCCCOc2cccc(F)c2)[C@@H](O)[C@H]1O`, the MIC [1] is reported as 25 µM (≈ 15.6 µg/mL), the Ki [2] is reported as 7.3 µM and the Ki [3] is reported as 1.6 µM.

`Nc1ncnc2c1ncn2[C@@H]1O[C@H](CNS(=O)(=O)OCCCCCCCCCCCOc2ccccc2)[C@@H](O)[C@H]1O` showed an MIC [1] greater than 50 µM, a Ki [2] greater than 100 µM and a Ki [3] greater than 100 µM.

`Nc1ncnc2c1ncn2[C@@H]1O[C@H](COS(=O)(=O)NC(=O)CCCCCCCCCCOc2ccc(Br)cc2)[C@@H](O)[C@H]1O` showed an MIC [1] greater than 50 µM, a Ki [2] of 10.4 µM and a Ki [3] of 4 µM.

`Nc1ncnc2c1ncn2[C@@H]1O[C@H](COS(=O)(=O)NC(=O)CCCCCCCCCCOc2cccc3ccccc23)[C@@H](O)[C@H]1O` was tested, and the MIC [1] was greater than 50 µM, the Ki [2] was 9.64 µM and the Ki [3] was 25.2 µM.

With `Nc1ncnc2c1ncn2[C@@H]1O[C@H](COS(=O)(=O)NC(=O)CCCCCCCCCOc2ccccc2)[C@@H](O)[C@H]1O` the MIC [1] was 50 µM (≈ 29.6 µg/mL), the Ki [2] was greater than 100 µM and the Ki [3] was 6.7 µM.

With `Nc1ncnc2c1ncn2[C@@H]1O[C@H](COS(=O)(=O)NC(=O)CCCCCCCCCCSc2ccccc2)[C@@H](O)[C@H]1O` the MIC [1] was greater than 50 µM, the Ki [2] was 41.6 µM and the Ki [3] was 6.3 µM.

`Nc1ncnc2c1ncn2[C@@H]1O[C@H](CNS(=O)(=O)NC(=O)CCCCCCCCCCOc2ccccc2)[C@@H](O)[C@H]1O` gave an MIC [1] of 1.56 µM (≈ 0.945 µg/mL), a Ki [2] greater than 100 µM and a Ki [3] of 3.1 µM.

`Nc1ncnc2c1ncn2[C@@H]1O[C@H](COS(=O)(=O)NC(=O)CCCCCCCCCCOc2ccccc2F)[C@@H](O)[C@H]1O` showed an MIC [1] greater than 50 µM, a Ki [2] greater than 100 µM and a Ki [3] of 1.5 µM.

Work on `Nc1ncnc2c1ncn2[C@@H]1O[C@H](COS(=O)(=O)NC(=O)CCCCCCCCCCOc2cccc(Cl)c2)[C@@H](O)[C@H]1O` yielded an MIC [1] of 25 µM (≈ 16 µg/mL), a Ki [2] of 26.4 µM and a Ki [3] of 0.5 µM.

In the case of `Nc1ncnc2c1ncn2[C@@H]1O[C@H](COS(=O)(=O)NC(=O)CCCCCCCCCCOc2ccccc2C(F)(F)F)[C@@H](O)[C@H]1O`, the MIC [1] is reported as greater than 50 µM, the Ki [2] is reported as 28.5 µM and the Ki [3] is reported as 1.3 µM.
